One series concerns A549. Description: Antiproliferative activity against human A549 cells incubated for 48 hrs by MTT assay. In kind it is functional, cell-based. The conditions noted are these: A549, 48 h. Put shortly: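 MTT assay on F10 (murine melanoma), HeLa, A549, MCF-7 and 293T (human renal epithelium) cells. IC50 given as mean ± SD of three independent experiments.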
In series [1] the target is Prostaglandin G/H synthase 1 (Homo sapiens, UniProt P23219). Description: Inhibition of COX1 (unknown origin) using arachidonic acid as substrate incubated for 10 mins by Ellman's reagent based COX-1/COX-2 ELISA assay. For orientation: In Ellman's method for cholinesterases, released thiocholine reacts with DTNB.
In series [2] the test system is B16-F10. In words: Induction of apoptosis in mouse B16F10 cells assessed as late apoptosis cells at 3.125 uM incubated for 48 hrs by Annexin-V-FITC/propidium iodide staining-based flow cytometric analysis (reference value: 2.88%). In kind it is functional. Put shortly: (§1)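 F10 cells were exposed to 0, 3.125, 6.25, 12.5 or 25 µM for 48 h. Cells were stained with Annexin V/PI and read by flow cytometry. Data are mean ± SD of three independent experiments.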

Series [3] deals with B16-F10. Description: Induction of apoptosis in mouse B16F10 cells assessed as late apoptosis cells at 6.25 uM incubated for 48 hrs by Annexin-V-FITC/propidium iodide staining-based flow cytometric analysis (reference value: 2.88%). The class given is functional. Put shortly:
as §1
(In general: Flow cytometry measures light scatter and fluorescence of single cells or particles in a stream.)

The test system of series [4] is B16-F10. In words: Induction of apoptosis in mouse B16F10 cells assessed as necrosis cells at 6.25 uM incubated for 48 hrs by Annexin-V-FITC/propidium iodide staining-based flow cytometric analysis (reference value: 0.186%). In kind it is functional. Put shortly:
as §1

For series [5], the system named is B16-F10. Description: Induction of apoptosis in mouse B16F10 cells assessed as viable cells at 12.5 uM incubated for 48 hrs by Annexin-V-FITC/propidium iodide staining-based flow cytometric analysis (reference value: 94%). To be noted: B16-F10, 48 h, read-out: Activity. In kind it is functional. An outline of the steps: as §1
For series [6], the system named is B16-F10. In words: Induction of apoptosis in mouse B16F10 cells assessed as necrosis cells at 12.5 uM incubated for 48 hrs by Annexin-V-FITC/propidium iodide staining-based flow cytometric analysis (reference value: 0.186%). In kind it is functional. Put shortly: as §1
Series [7] concerns B16-F10. In words: Induction of apoptosis in mouse B16F10 cells assessed as viable cells at 25 uM incubated for 48 hrs by Annexin-V-FITC/propidium iodide staining-based flow cytometric analysis (reference value: 94%). To be noted: B16-F10, 48 h, read-out: Activity. The class given is functional. An outline of the steps: as §1
Series [8] deals with B16-F10. In words: Induction of apoptosis in mouse B16F10 cells assessed as early apoptosis cells at 25 uM incubated for 48 hrs by Annexin-V-FITC/propidium iodide staining-based flow cytometric analysis (reference value: 2.93%). In kind it is functional. An outline of the steps:
as §1

The subject of series [9] is B16-F10. Description: Induction of apoptosis in mouse B16F10 cells assessed as viable cells at 3.125 uM incubated for 48 hrs in presence of apoptosis inhibitor z-VAD-fmk by Annexin-V-FITC/propidium iodide staining-based flow cytometric analysis (reference value: 92.5%). In kind it is functional. To be noted: B16-F10, 48 h, read-out: Activity.
Series [10] deals with B16-F10. In words: Induction of apoptosis in mouse B16F10 cells assessed as early apoptosis cells at 6.25 uM incubated for 48 hrs in presence of apoptosis inhibitor z-VAD-fmk by Annexin-V-FITC/propidium iodide staining-based flow cytometric analysis (reference value: 3.83%). The class given is functional.
Series [11] deals with B16-F10. Description: Induction of apoptosis in mouse B16F10 cells assessed as viable cells at 25 uM incubated for 48 hrs in presence of apoptosis inhibitor z-VAD-fmk by Annexin-V-FITC/propidium iodide staining-based flow cytometric analysis (reference value: 92.5%). In kind it is functional. The conditions noted are these: B16-F10, 48 h, read-out: Activity.
In series [12] the test system is B16-F10. In words: Induction of apoptosis in mouse B16F10 cells incubated for 48 hrs by Annexin-V-FITC/propidium iodide staining-based flow cytometric analysis. In kind it is functional, cell-based. An outline of the steps:
as §1

The test system of series [13] is B16-F10. Description: Induction of cell cycle arrest in mouse B16F10 cells assessed as cell accumulation at G1 phase at 6.25 uM incubated for 48 hrs by propidium iodide staining-based flow cytometric analysis (reference value: 59.73%). In kind it is functional.
In series [14] the test system is B16-F10. Description: Induction of cell cycle arrest in mouse B16F10 cells assessed as cell accumulation at G2 phase at 12.5 uM incubated for 48 hrs by propidium iodide staining-based flow cytometric analysis (reference value: 22.43%). In kind it is functional.
In series [15] the test system is B16-F10. Description: Induction of cell cycle arrest in mouse B16F10 cells assessed as cell accumulation at G2 phase at 25 uM incubated for 48 hrs by propidium iodide staining-based flow cytometric analysis (reference value: 22.43%). The class given is functional.
Series [16] deals with B16-F10. Description: Inhibition of LPS-induced PGE2 production in mouse B16F10 cells at 6.25 uM incubated for 24 hrs by enzyme immunoassay. In kind it is functional, cell-based. An outline of the steps:
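F10 cells treated for 24 h alongside LPS (1 µg/ml), test agent at 6.25 µM. Supernatant collected by centrifugation and PGE2 measured with a PGE2 enzyme immunoassay (ELISA) kit. Mean ± SD of three independent experiments.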

The test system of series [17] is B16-F10. In words: Antitumor activity against mouse B16F10 cells implanted in nude mouse assessed as reduction in tumor size at 20 mg/kg, ip administered once per 2 days for 14 days by caliper method. In kind it is functional. An outline of the steps:
(§2)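 Nude mice were given 5×10^6 F10 cells subcutaneously in the right flank. At about 100 mm3, 24 mice were randomized into four groups of vehicle or compound. Dosing was intraperitoneal every two days for two weeks. Tumor volume was recorded every other day. Tumors were excised and weighed after the last treatment, and body weight was monitored.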

Series [18] has as its system B16-F10. Description: Antitumor activity against mouse B16F10 cells implanted in nude mouse assessed as tumor weight at 40 mg/kg, ip administered once per 2 days for 14 days by caliper method (reference value: 1.24g). The class given is functional. An outline of the steps: as §2
A short description of series [19]: Toxicity in mouse B16F10 cells implanted in nude mouse assessed as change in body weight at 20 to 40 mg/kg, ip administered once per 2 days for 14 days. In kind it is organism-based. The conditions noted are these: in vivo. An outline of the steps:
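Nude mice carried subcutaneous right-flank xenografts of 5×10^6 F10 cells. At about 100 mm3 tumor size they were randomized into groups of six (twenty-four mice, four groups): vehicle or 20 or 40 mg/kg, given intraperitoneally once every two days for two weeks. Body weight was tracked during treatment.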

A short description of series [20]: Inhibition of 5-LOX assessed as calcium ionophore A23187-stimulated LTB4 production preincubated for 30 mins followed by calcium ionophore A23187 addition and measured after 30 mins by ELISA. For orientation: An ELISA detects its analyte on a solid surface through an enzyme-linked reagent.

This note sets out measurements from ChEMBL document CHEMBL4346661, “Design, synthesis and evaluation of novel diaryl-1,5-diazoles derivatives bearing morpholine as potent dual COX-2/5-LOX inhibitors and antitumor agents” (Eur J Med Chem, 2019).

Activity calls are given as the source filed them. The calls are words filed in the database; no cut-off is given here.

Chain of Prostaglandin G/H synthase 1 (P23219 whole entry): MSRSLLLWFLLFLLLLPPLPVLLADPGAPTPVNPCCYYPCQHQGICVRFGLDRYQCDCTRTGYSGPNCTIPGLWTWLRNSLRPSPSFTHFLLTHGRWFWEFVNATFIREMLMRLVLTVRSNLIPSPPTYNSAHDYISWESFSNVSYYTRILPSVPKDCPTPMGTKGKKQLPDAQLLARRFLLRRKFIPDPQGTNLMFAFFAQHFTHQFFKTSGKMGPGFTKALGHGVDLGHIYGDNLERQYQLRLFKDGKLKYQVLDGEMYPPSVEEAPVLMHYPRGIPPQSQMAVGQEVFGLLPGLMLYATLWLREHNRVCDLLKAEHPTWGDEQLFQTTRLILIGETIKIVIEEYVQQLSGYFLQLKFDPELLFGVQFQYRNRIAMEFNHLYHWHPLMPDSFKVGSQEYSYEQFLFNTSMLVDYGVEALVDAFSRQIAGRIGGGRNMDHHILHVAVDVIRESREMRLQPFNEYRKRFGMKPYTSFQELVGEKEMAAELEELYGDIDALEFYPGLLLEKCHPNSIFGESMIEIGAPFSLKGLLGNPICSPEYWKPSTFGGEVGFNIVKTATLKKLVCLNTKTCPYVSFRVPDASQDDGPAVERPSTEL

Broadly, the IC50 is the concentration needed to halve the response being measured. For `NS(=O)(=O)c1ccc(-n2nc(C(=O)NCCCN3CCOCC3)cc2-c2ccc(C(F)(F)F)cc2)cc1`, the IC50 in the series on A549 is 11 µM; in series [1], 32.1 µM; in series [20], 0.68 µM. Further, the Activity in the series with B16-F10 [2] came out at 4.9%; in the series with B16-F10 [3], 7.9%; with B16-F10 [4], 0.366%; in the series on B16-F10 [6] it was 0.685%; in the series on B16-F10 [8] it was 40.8%; in the series on B16-F10 [10] it was 5.74%. Also, the Activity entry is “Dose-dependent effect” in the series with B16-F10 [12]; 50.07% in the series on B16-F10 [13]; 30.41% in the series with B16-F10 [14]; 33.6% in the series on B16-F10 [15]; 1076.58 mm3 with B16-F10 [17]; 0.48 g with B16-F10 [18]. The Activity entry in series [19] was “Non-Toxic”. Also, in the series on B16-F10 [5], the viability at 12.5 µM is 73.7%. Also, the viability at 25 µM was determined as 51.8% in the series with B16-F10 [7] and 78.8% in the series with B16-F10 [11]. The viability at 3.125 µM in the series on B16-F10 [9] came out at 90.9%. Besides, the inhibition result in the series with B16-F10 [16] is “Active”.
